In the M2OR odorant receptor database:
Residue numbers refer to the chain shown, from its start.

Key:
Conditions in all cases: stereoisomer not certain
OR5C1 (Homo sapiens) = molecular target: T1, OR5C1 (Homo sapiens) (UniProt Q8NGR4)
T1 sequence (whole entry): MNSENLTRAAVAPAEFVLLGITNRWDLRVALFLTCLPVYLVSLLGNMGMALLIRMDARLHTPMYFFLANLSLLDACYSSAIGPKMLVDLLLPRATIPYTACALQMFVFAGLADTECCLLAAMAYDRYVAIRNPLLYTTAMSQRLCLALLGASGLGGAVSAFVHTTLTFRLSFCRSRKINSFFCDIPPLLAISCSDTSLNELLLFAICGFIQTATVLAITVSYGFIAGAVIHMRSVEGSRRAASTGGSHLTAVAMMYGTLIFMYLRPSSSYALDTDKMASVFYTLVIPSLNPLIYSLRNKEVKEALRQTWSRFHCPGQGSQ
Summary of the method: (§1)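 Values were gathered from published papers (main text and supplementary material), with extra details requested from the original authors when needed, and checked for typos and inconsistencies. Each receptor–molecule pair is called responsive (active) if the original authors judged the measured signal statistically different from baseline, and non-responsive (inactive) otherwise. Assay methods varied by source, often transient mammalian cell-line luciferase assays. Recorded details include cell line, G-protein, co-transfected protein and tags.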

OR5D13 (Homo sapiens) = molecular target: T2, OR5D13 (Homo sapiens) (UniProt Q8NGL4)
T2 sequence (whole entry): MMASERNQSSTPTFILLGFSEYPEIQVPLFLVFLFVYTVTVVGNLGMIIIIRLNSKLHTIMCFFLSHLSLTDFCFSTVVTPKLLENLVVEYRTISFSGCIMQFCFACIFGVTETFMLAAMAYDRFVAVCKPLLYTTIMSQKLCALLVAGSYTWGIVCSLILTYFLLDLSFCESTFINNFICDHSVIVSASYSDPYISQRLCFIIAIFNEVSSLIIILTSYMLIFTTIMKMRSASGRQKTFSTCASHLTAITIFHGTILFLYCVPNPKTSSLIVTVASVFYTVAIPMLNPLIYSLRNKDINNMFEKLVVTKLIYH
Summary of the method: as §1

OR5D14 (Homo sapiens) = molecular target: T3, OR5D14 (Homo sapiens) (UniProt Q8NGL3)
T3 sequence (whole entry): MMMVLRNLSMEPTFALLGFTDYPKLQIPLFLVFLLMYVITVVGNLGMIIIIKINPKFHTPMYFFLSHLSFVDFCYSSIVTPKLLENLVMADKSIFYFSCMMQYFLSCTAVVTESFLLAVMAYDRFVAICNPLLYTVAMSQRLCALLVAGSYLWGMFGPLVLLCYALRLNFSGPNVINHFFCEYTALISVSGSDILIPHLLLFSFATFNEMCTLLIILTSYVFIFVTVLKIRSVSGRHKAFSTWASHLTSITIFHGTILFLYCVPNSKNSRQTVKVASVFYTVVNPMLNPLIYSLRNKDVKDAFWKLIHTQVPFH
Summary of the method: as §1

OR5D16 (Homo sapiens) = molecular target: T4, OR5D16 (Homo sapiens) (UniProt Q8NGK9)
T4 sequence (whole entry): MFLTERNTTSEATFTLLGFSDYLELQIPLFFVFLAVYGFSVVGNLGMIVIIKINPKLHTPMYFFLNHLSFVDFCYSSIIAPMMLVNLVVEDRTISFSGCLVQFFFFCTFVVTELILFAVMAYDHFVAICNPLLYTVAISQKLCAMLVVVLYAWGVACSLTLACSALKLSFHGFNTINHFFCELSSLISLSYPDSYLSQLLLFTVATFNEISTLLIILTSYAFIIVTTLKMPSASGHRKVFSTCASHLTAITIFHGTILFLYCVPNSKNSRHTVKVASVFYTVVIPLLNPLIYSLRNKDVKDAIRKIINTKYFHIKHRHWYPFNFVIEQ
Summary of the method: as §1

OR5D18 (Homo sapiens) = molecular target: T5, OR5D18 (Homo sapiens) (UniProt Q8NGL1)
T5 sequence (whole entry): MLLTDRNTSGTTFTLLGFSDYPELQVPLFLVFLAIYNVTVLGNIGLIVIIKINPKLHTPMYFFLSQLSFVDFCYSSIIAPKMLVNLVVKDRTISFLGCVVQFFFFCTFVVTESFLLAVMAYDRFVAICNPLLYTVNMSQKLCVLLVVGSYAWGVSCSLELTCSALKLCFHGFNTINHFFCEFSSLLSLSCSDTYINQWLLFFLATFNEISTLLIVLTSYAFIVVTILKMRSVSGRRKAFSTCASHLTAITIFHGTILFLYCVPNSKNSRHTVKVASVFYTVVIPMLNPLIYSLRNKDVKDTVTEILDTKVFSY
Summary of the method: as §1

OR5BC C141R = tested on: T6, OR5BC C141R
T6 sequence (whole entry): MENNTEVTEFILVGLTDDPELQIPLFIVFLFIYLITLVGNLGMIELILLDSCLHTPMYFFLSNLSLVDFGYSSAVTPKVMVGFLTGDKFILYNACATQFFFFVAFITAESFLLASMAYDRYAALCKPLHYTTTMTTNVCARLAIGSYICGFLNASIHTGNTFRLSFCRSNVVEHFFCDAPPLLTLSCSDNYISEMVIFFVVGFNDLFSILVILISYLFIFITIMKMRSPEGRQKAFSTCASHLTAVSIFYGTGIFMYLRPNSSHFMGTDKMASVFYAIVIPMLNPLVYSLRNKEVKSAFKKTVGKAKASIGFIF
Summary of the method: as §1

OR5BH L80I I85M = tested on: T7, OR5BH L80I I85M
T7 sequence (whole entry): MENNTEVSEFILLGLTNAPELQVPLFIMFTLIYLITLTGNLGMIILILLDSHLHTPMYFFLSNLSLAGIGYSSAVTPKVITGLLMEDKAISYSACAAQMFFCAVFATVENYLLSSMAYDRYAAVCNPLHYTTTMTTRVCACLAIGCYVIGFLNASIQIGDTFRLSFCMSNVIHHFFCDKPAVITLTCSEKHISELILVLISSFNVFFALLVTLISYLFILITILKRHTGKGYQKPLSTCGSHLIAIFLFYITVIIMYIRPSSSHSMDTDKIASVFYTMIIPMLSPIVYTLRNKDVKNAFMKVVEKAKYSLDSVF
Summary of the method: as §1

OR5BH L80I = tested on: T8, OR5BH L80I
T8 sequence (whole entry): T7 sequence (whole entry) with M85I
Summary of the method: as §1

OR5DD C62Y = tested on: T9, OR5DD C62Y
T9 sequence (whole entry): T2 sequence (whole entry) with C62Y
Summary of the method: as §1

OR5DE S249A L290P = tested on: T10, OR5DE S249A L290P
T10 sequence (whole entry): T3 sequence (whole entry) with S249A, L290P
Summary of the method: as §1

Measured: odorant receptor agonist call

CCCCCC(S)C(C)CO (stereo not given)
inactive: OR5C1 (Homo sapiens) | OR5D13 (Homo sapiens) | OR5D14 (Homo sapiens) | OR5D16 (Homo sapiens) | OR5D18 (Homo sapiens)

CC1CCCCCCCCCCCCC(=O)C1 (stereo not given)
inactive: OR5C1 (Homo sapiens) | OR5D13 (Homo sapiens) | OR5D14 (Homo sapiens) | OR5D16 (Homo sapiens) | OR5D18 (Homo sapiens)

CCCCCC(=O)C(C)C(C)=O (stereo not given)
inactive: OR5C1 (Homo sapiens) | OR5D13 (Homo sapiens) | OR5D14 (Homo sapiens) | OR5D16 (Homo sapiens) | OR5D18 (Homo sapiens)

CCCCCCC=CCCC=O
inactive: OR5BC C141R | OR5BH L80I I85M | OR5BH L80I | OR5C1 (Homo sapiens) | OR5D13 (Homo sapiens) | OR5D14 (Homo sapiens) | OR5D16 (Homo sapiens) | OR5D18 (Homo sapiens) | OR5DD C62Y | OR5DE S249A L290P

CCC1OC(C)=C(O)C1=O (stereo not given)
inactive: OR5BC C141R | OR5BH L80I I85M | OR5BH L80I | OR5C1 (Homo sapiens) | OR5D13 (Homo sapiens) | OR5D14 (Homo sapiens) | OR5D16 (Homo sapiens) | OR5D18 (Homo sapiens) | OR5DD C62Y | OR5DE S249A L290P

CCCCC(S)C(C)CO (stereo not given)
inactive: OR5C1 (Homo sapiens) | OR5D13 (Homo sapiens) | OR5D14 (Homo sapiens) | OR5D16 (Homo sapiens) | OR5D18 (Homo sapiens)

CC1=C(O)C(=O)OC1C (stereo not given)
inactive: OR5BC C141R | OR5BH L80I I85M | OR5BH L80I | OR5C1 (Homo sapiens) | OR5D13 (Homo sapiens) | OR5D14 (Homo sapiens) | OR5D16 (Homo sapiens) | OR5D18 (Homo sapiens) | OR5DD C62Y | OR5DE S249A L290P

CC(CO)CS (stereo not given)
inactive: OR5C1 (Homo sapiens) | OR5D13 (Homo sapiens) | OR5D14 (Homo sapiens) | OR5D16 (Homo sapiens) | OR5D18 (Homo sapiens)

CC1=NC(C)C(C)S1 (stereo not given)
inactive: OR5BC C141R | OR5BH L80I I85M | OR5BH L80I | OR5C1 (Homo sapiens) | OR5D13 (Homo sapiens) | OR5D14 (Homo sapiens) | OR5D16 (Homo sapiens) | OR5D18 (Homo sapiens) | OR5DD C62Y | OR5DE S249A L290P

CCCC(S)CCOC(C)=O (stereo not given)
inactive: OR5BC C141R | OR5BH L80I I85M | OR5BH L80I | OR5C1 (Homo sapiens) | OR5D13 (Homo sapiens) | OR5D14 (Homo sapiens) | OR5D16 (Homo sapiens) | OR5D18 (Homo sapiens) | OR5DD C62Y | OR5DE S249A L290P

CCC1OC(=O)C(O)=C1C (stereo not given)
inactive: OR5BC C141R | OR5BH L80I I85M | OR5BH L80I | OR5C1 (Homo sapiens) | OR5D13 (Homo sapiens) | OR5D14 (Homo sapiens) | OR5D16 (Homo sapiens) | OR5D18 (Homo sapiens) | OR5DD C62Y | OR5DE S249A L290P

CC(=O)c1c(C)c([N+](=O)[O-])c(C(C)(C)C)c([N+](=O)[O-])c1C
inactive: OR5C1 (Homo sapiens) | OR5D13 (Homo sapiens) | OR5D14 (Homo sapiens) | OR5D16 (Homo sapiens) | OR5D18 (Homo sapiens)

CCC(S)C(C)CO (stereo not given)
inactive: OR5C1 (Homo sapiens) | OR5D13 (Homo sapiens) | OR5D14 (Homo sapiens) | OR5D16 (Homo sapiens) | OR5D18 (Homo sapiens)

CC1=C(O)C(=O)C(C)O1 (stereo not given)
inactive: OR5BC C141R | OR5BH L80I I85M | OR5BH L80I | OR5C1 (Homo sapiens) | OR5D13 (Homo sapiens) | OR5D14 (Homo sapiens) | OR5D16 (Homo sapiens) | OR5D18 (Homo sapiens) | OR5DD C62Y | OR5DE S249A L290P

Cc1cnc(C)c(C)n1
inactive: OR5BC C141R | OR5BH L80I I85M | OR5BH L80I | OR5C1 (Homo sapiens) | OR5D13 (Homo sapiens) | OR5D14 (Homo sapiens) | OR5D16 (Homo sapiens) | OR5D18 (Homo sapiens) | OR5DD C62Y | OR5DE S249A L290P
